“Also recorded” adds a separate entry of the source.
Key:
[1] = Phase 1 safety monitoring of PX-866 with docetaxel; format: in vivo, human
Procedure, shortened: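 Open-label dose escalation in cohorts of 6–9 patients at 4, 6 or 8 mg oral daily test compound plus docetaxel 75 mg m−2 IV every 21 days, with dexamethasone premedication. All patients receiving ≥1 dose had vital signs, labs and exams; AEs were graded by NCI CTCAE v4.02. DLTs included related grade ≥3 events, febrile grade 3/4 neutropenia, platelets <25 000 per μl and ANC <500 per μl for >7 days.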

incurable solid tumours = test: Phase 1 antitumour activity of PX-866 with docetaxel; format: in vivo, human
Procedure, shortened: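 Test compound given orally at 4, 6 or 8 mg daily (fasting) with docetaxel 75 mg m−2 IV every 21 days. In cycle 1, docetaxel was given on day 1 and the test compound started on day 8. Response was assessed about every 6 weeks by RECIST 1.1, with PSA per PCWG allowed in mCRPC. PFS ran from consent to progression or death. Archival tumour was genotyped for PIK3CA/KRAS by shifted termination assay.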

PI3Kα = conditions: read-out: IC50 against PI3Kα; ref Wipf et al, 2004; cited from earlier work
PI-3Kβ = conditions: read-out: IC50 against PI-3Kβ; ref Wipf et al, 2004; cited from earlier work
A-549 NSCLC xenografts = conditions: single agent; ref Ihle et al, 2005; Koul et al, 2010; cited from earlier work
[2] = system: OvCar-3 ovarian cancer xenografts; conditions: single agent; ref Ihle et al, 2005; Koul et al, 2010; cited from earlier work
[3] = system: HT29 colon cancer xenografts; conditions: single agent; ref Ihle et al, 2005; Koul et al, 2010; cited from earlier work
U87 glioma xenografts = conditions: single agent; ref Ihle et al, 2005; Koul et al, 2010; cited from earlier work
[4] = system: Patient-derived SCCHN xenografts; conditions: PX-866 and docetaxel compared with either agent alone; ref Bowles et al, 2011; cited from earlier work
advanced solid tumors = conditions: ref Hong et al, 2012, cited from earlier work
[5] = PX-866 with docetaxel, 43 patients
[6] = Total, all PX-866 doses + docetaxel, N=43

**Q.** Which results are given for C=CCN(/C=C1/C(=O)O[C@H](COC)[C@@]2(C)C1=C(O)C(=O)C1=C2[C@H](OC(C)=O)C[C@]2(C)C(=O)CC[C@@H]12)CC=C [PX-866]?
**A.** Treatment-emergent AE: Neutropenia ([1]; PX-866 8 mg + docetaxel, N=23): 6 (26) N (%); Treatment-emergent AE: Oedema peripheral ([1]; PX-866 8 mg + docetaxel, N=23): 7 (30) N (%); Treatment-emergent AE: Oropharyngeal pain ([1]; PX-866 8 mg + docetaxel, N=23): 5 (22) N (%); Treatment-emergent AE: Pyrexia ([1]; PX-866 8 mg + docetaxel, N=23): 6 (26) N (%); Treatment-emergent AE: Stomatitis ([1]; PX-866 8 mg + docetaxel, N=23): 4 (17) N (%); Treatment-emergent AE: Vomiting ([1]; PX-866 8 mg + docetaxel, N=23): 14 (61) N (%); Treatment-emergent AEs, frequency by severity: Grade 1 ([1]; PX-866 8 mg + docetaxel, N=23): 84 (50) N (%); Treatment-emergent AEs, frequency by severity: Grade 2 ([1]; PX-866 8 mg + docetaxel, N=23): 62 (37) N (%); Treatment-emergent AEs, frequency by severity: Grade 3 ([1]; PX-866 8 mg + docetaxel, N=23): 15 (9) N (%); Treatment-emergent AEs, frequency by severity: Grade 4 ([1]; PX-866 8 mg + docetaxel, N=23): 8 (5) N (%); Treatment-emergent AEs, frequency by severity: Grade 5 ([1]; PX-866 8 mg + docetaxel, N=23): 0 (0) N (%); dose-limiting toxicities ([1]; PX-866 4, 6, 8 mg daily with docetaxel 75 mg m^−2): No dose-limiting toxicities; also recorded: No DLTs; tolerability ([1]; PX-866 and docetaxel): well tolerated; gastrointestinal disorders, PX-866-related [1, 5]: 83.7%; study drug-related diarrhoea, patients [1, 5]: 76.7%; Grade 3/4 AE related to PX-866: diarrhoea ([1]; PX-866 with docetaxel, N=43): 3 N; Grade 3/4 AE related to PX-866: nausea ([1]; PX-866 with docetaxel, N=43): 2 N; SAEs considered related to study treatment ([1]; PX-866 with docetaxel, N=43): 17; patients who experienced serious AEs ([1]; PX-866 with docetaxel, N=43): Twenty; treatment-emergent AE neutropenia ([1]; PX-866 with docetaxel, N=43): 40%; treatment-emergent AE peripheral oedema ([1]; PX-866 with docetaxel, N=43): 40%; treatment-emergent AE vomiting ([1]; PX-866 with docetaxel, N=43): 51%; Treatment-emergent AE: Alopecia [1, 6]: 12 (28) N (%); Treatment-emergent AE: Anaemia [1, 6]: 13 (30) N (%); Treatment-emergent AE: Arthralgia [1, 6]: 7 (16) N (%); Treatment-emergent AE: Asthenia [1, 6]: 11 (26) N (%); Treatment-emergent AE: Bone pain [1, 6]: 9 (21) N (%); Treatment-emergent AE: Constipation [1, 6]: 13 (30) N (%); Treatment-emergent AE: Cough [1, 6]: 10 (23) N (%); Treatment-emergent AE: Decreased appetite [1, 6]: 15 (35) N (%); Treatment-emergent AE: Dehydration [1, 6]: 15 (35) N (%); Treatment-emergent AE: Diarrhoea [1, 6]: 33 (77) N (%); Treatment-emergent AE: Dizziness [1, 6]: 7 (16) N (%); Treatment-emergent AE: Dysgeusia [1, 6]: 8 (19) N (%); Treatment-emergent AE: Epistaxis [1, 6]: 7 (16) N (%); Treatment-emergent AE: Fatigue [1, 6]: 26 (61) N (%); Treatment-emergent AE: Hypokalemia [1, 6]: 9 (21) N (%); Treatment-emergent AE: Nausea [1, 6]: 25 (58) N (%); Treatment-emergent AE: Neutropenia [1, 6]: 17 (40) N (%); Treatment-emergent AE: Oedema peripheral [1, 6]: 17 (40) N (%); Treatment-emergent AE: Oropharyngeal pain [1, 6]: 7 (16) N (%); Treatment-emergent AE: Pyrexia [1, 6]: 11 (26) N (%); Treatment-emergent AE: Stomatitis [1, 6]: 9 (21) N (%); Treatment-emergent AE: Vomiting [1, 6]: 22 (51) N (%); Treatment-emergent AEs, frequency by severity: Grade 1 [1, 6]: 152 (51) N (%); Treatment-emergent AEs, frequency by severity: Grade 2 [1, 6]: 102 (34) N (%); Treatment-emergent AEs, frequency by severity: Grade 3 [1, 6]: 28 (9) N (%); Treatment-emergent AEs, frequency by severity: Grade 4 [1, 6]: 18 (6) N (%); Treatment-emergent AEs, frequency by severity: Grade 5 [1, 6]: 0 (0) N (%); RP2D of PX-866 in combination ([1]; daily, with docetaxel 75 mg m^−2 IV every 21 days): 8 mg; deaths on study ([1]; two after progressive disease, one pneumonia unrelated to either study drug): three; evaluable patients remaining on study in excess of 180 days (incurable solid tumours; 11 out of 35): 31%; best response: partial response (PR) (incurable solid tumours; 35 evaluable patients (2 patients)): 6%; best response: disease progression (PD) (incurable solid tumours; 35 evaluable patients (11 patients)): 31%; median PFS, PIK3CA-MUT/KRAS-WT (incurable solid tumours; N=6, range: 49–334, P=0.23 vs WT/WT): 175 days; median PFS, mutational status unknown (incurable solid tumours; N=12, range: 1–569): 77.5 days; median PFS, PIK3CA-WT/KRAS-WT (incurable solid tumours; N=20, range: 1–342): 49 days; PR+SD rate (incurable solid tumours; evaluable patients): 69%; overall median progression-free survival (PFS) (incurable solid tumours; range: 1–569): 73.5 days; patients with tumour shrinkage of ⩾15% (incurable solid tumours; ten patients): 29%; IC50 (PI3Kα): 0.039 ± 0.021 µM; IC50 (PI-3Kβ): 0.088 ± 0.027 µM; tumour growth (A-549 NSCLC xenografts): delays tumour growth; tumour growth [2]: delays tumour growth; tumour growth [3]: delays tumour growth; tumour growth (U87 glioma xenografts): delays tumour growth; tumour suppression [4]: enhanced tumour suppression; single-agent MTD (advanced solid tumors; previously determined, daily): 8 mg; time PX-866 may be given safely (advanced solid tumors): over 1 year; best response per RECIST 1.1: stable disease, share of evaluable patients (advanced solid tumors; single-agent PX-866, week 6): over 50%; recommended phase 2 dose (RP2D), single agent (advanced solid tumors; single-agent PX-866): 8 mg daily
